The source of these data is ChEMBL document CHEMBL2163266, “3,3'-Disubstituted bipolar biphenyls as inhibitors of nuclear receptor coactivator binding” (Bioorg Med Chem Lett, 2012).

Active and inactive are the calls of the source. No cut-off for these calls is given here.

Data set [1] relates to MCF7. Nature of the data set: Effect on E2-induced IDH3A expression in human MCF7 cells at 20 uM incubated for 2 hrs measured after 14 hrs by qPCR analysis. It counts as functional, cell-based. A digest of the protocol:
(§1)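 MCF-7 (ER+) cells pretreated 2 h with 20 µM compound, then exposed to vehicle or estradiol for 14 h before target gene expression was measured.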

The target of data set [2] is T1, Estrogen receptor (Homo sapiens) (UniProt P03372).
T1 sequence (whole entry): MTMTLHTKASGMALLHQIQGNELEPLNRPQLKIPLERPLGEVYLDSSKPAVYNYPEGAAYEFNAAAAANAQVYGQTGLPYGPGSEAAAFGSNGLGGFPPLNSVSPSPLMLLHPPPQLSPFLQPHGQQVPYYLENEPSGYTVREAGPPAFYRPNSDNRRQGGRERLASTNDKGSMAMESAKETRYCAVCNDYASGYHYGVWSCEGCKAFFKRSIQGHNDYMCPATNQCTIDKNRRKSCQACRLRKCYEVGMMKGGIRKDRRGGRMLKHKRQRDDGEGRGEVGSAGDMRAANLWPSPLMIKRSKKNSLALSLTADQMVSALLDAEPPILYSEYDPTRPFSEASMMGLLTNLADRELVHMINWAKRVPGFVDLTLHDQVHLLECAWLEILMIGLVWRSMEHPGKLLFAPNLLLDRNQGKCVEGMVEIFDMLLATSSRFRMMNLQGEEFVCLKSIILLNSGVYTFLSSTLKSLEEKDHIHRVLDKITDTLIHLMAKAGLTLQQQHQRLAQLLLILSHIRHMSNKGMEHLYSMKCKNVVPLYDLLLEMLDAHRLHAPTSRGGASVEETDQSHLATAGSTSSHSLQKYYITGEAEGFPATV
In words: Binding affinity to ERalpha co-activator binding domain by TR-FRET assay.

Data set [3] has as its target T1, Estrogen receptor (Homo sapiens). Nature of the data set: Antagonist activity at ERalpha co-activator binding domain in human Hec1 cells assessed as inhibition of co-activator binding by reporter gene assay. The data set is classed as cell-based.
For data set [4] the target is unchanged. Nature of the data set: Agonist activity at ERalpha in human MCF7 cells assessed as increase in PS2 expression at 20 uM incubated for 2 hrs measured after 14 hrs by qPCR analysis relative to E2. The data set is classed as functional, cell-based. Put shortly:
as §1

Data set [5] has the same target. In words: Activity at ERalpha in human MCF7 cells assessed as increase in E2-induced PR expression at 20 uM incubated for 2 hrs prior to E2-induction measured after 14 hrs by qPCR analysis. It counts as cell-based. A digest of the protocol: as §1
The subject of data set [6] is MCF7. In words: Effect on IDH3A expression in human MCF7 cells at 20 uM incubated for 2 hrs measured after 14 hrs by qPCR analysis relative to E2. The data set is classed as functional, cell-based. A digest of the protocol: as §1
For data set [7], the target named is T1, Estrogen receptor (Homo sapiens). Nature of the data set: Agonist activity at ERalpha in human MCF7 cells assessed as increase in PR expression at 20 uM incubated for 2 hrs measured after 14 hrs by qPCR analysis relative to E2. It counts as functional, cell-based. Put shortly: as §1
For data set [8] the target is unchanged. In words: Antagonist activity at ERalpha in human MCF7 cells assessed as reduction in E2-induced SDF1 expression at 20 uM incubated for 2 hrs prior to E2-induction measured after 14 hrs by qPCR analysis. It counts as functional, cell-based. Details: scale not given: the % may be the effect or the level left. A digest of the protocol: as §1
For data set [9] the target is unchanged. Nature of the data set: Agonist activity at ERalpha in human MCF7 cells assessed as increase in SDF1 expression at 20 uM incubated for 2 hrs measured after 14 hrs by qPCR analysis relative to E2. It counts as functional, cell-based. Put shortly: as §1
For data set [10] the target is unchanged. Nature of the data set: Activity at ERalpha in human MCF7 cells assessed as increase in E2-induced PS2 expression at 20 uM incubated for 2 hrs prior to E2-induction measured after 14 hrs by qPCR analysis. The data set is classed as cell-based. Put shortly: as §1
Data set [11] shares this target. In words: Agonist activity at ERalpha co-activator binding domain expressed in human HepG2 cells assessed as […] LXXLL2 binding measured as […] activity at <20 uM. The data set is classed as cell-based. A digest of the protocol: (§2)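 HepG2 cells co-transfected with VP16-ERα, pM-GRIP1-LXXLL2, the 5xGal4-Luc3 reporter and a pCMV-β-gal normalization control. Serial twofold dilutions given with or without 1 nM estradiol, 40 h, then reporter read. Scored as >50% increase or decrease in reporter activity within concentration bands (<20, 20–50, >50 µM); <20% change scored 0.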

Data set [12] has the same target. Nature of the data set: Antagonist activity at ERalpha co-activator binding domain expressed in human HepG2 cells assessed as inhibition of E2-induced […] LXXLL2 binding measured as decrease in […] activity after 40 hrs by luciferase reporter gene assay. The data set is classed as cell-based. Further details: concentration or dose not given beside the values. A digest of the protocol:
as §2

The subject of a further data set is CV-1. In words: Cytotoxicity against african green monkey CV1 cells at >50 uM. It counts as cell-based. The note with it: chlorocebus aethiops.
For data set [13], the target named is T1, Estrogen receptor (Homo sapiens). Nature of the data set: Antagonist activity at ERalpha co-activator binding domain expressed in human HepG2 cells assessed as inhibition of E2-induced […] LXXLL2 binding measured as decrease in […] activity at 20 to 50 uM after 40 hrs by luciferase reporter gene assay. The data set is classed as cell-based. Put shortly:
as §2

The target is the same in data set [14]. In words: Antagonist activity at ERalpha in human MCF7 cells assessed as reduction in E2-induced PS2 expression at 20 uM incubated for 2 hrs prior to E2-induction measured after 14 hrs by qPCR analysis. It counts as functional, cell-based. Details: scale not given: the % may be the effect or the level left. Put shortly: as §1
The target is the same in data set [15]. In words: Antagonist activity at ERalpha in human MCF7 cells assessed as reduction in E2-induced PR expression at 20 uM incubated for 2 hrs prior to E2-induction measured after 14 hrs by qPCR analysis. It counts as functional, cell-based. Further details: scale not given: the % may be the effect or the level left. Put shortly:
as §1

The test system of the next data set is HepG2. Nature of the data set: Cytotoxicity against human HepG2 cells expressing ERalpha co-activator binding domain at >50 uM. It counts as cell-based.

In the case of `CN(C)CCOc1ccc(-c2ccc(OCC(=O)O)c(C(C)(C)C)c2)cc1C(C)(C)C`, the outcome with MCF7 [1] and with MCF7 [6] was inactive. In addition, the outcome in [2] was Active. For the same compound, the inhibition entry in data set [3] is “Active”. Further, the Activity in [4], in [5], in data set [7], in data set [8], in data set [9] and in data set [10] was greater than 20% throughout.

Turning to `CCOC(=O)COc1ccc(-c2ccc(O)c(C(C)(C)C)c2)cc1C(C)(C)C`, the Activity in [11] is greater than 50%; in [12] it was less than 20%.

As to `CCOC(=O)COc1ccc(-c2ccc(O)c(C(C)C)c2)cc1C(C)C`, the Activity result in the data set with CV-1 is recorded as “Toxic”. Besides, in [13], the inhibition is greater than 50%.

Take `CCOC(=O)COc1ccc(-c2ccc(OCCN(C)C)c(Cc3ccccc3)c2)cc1Cc1ccccc1`: the Activity result with CV-1 is given as “Toxic”.

On to `CCOC(=O)COc1ccc(-c2ccc(OCCN(C)C)cc2)cc1`, for which the Activity in data set [11] is greater than 50%; in [12] it was less than 20%.

For the compound `CC(C)c1cc(-c2ccc(OCC(=O)O)c(C(C)C)c2)ccc1OCCN(C)C`, the outcome (in the data set on MCF7 [1]; in data set [4]; in the data set with MCF7 [6]; in [7]; in [14]; in data set [9]) was inactive. The result in data set [2] was Active. For the same compound, the inhibition result in [3] is “Active”. The Activity was greater than 20% in [8], less than 20% in data set [12] and greater than 20% in data set [15].

Take `CCOC(=O)COc1ccc(-c2ccc(O)c(C(C)CC)c2)cc1C(C)CC` (stereo unspecified): in the data set with CV-1, the Activity result is “Toxic”. For the same compound, in [13], the inhibition is greater than 50%.

As to `CCC(C)c1cc(-c2ccc(OCC(=O)O)c(C(C)CC)c2)ccc1OCCN(C)C` (stereo unspecified), the result (in the data set on MCF7 [1]; in data set [4]; in the data set with MCF7 [6]; in [7]; in data set [9]) was inactive. The outcome in [2] was Active. Further, the inhibition result in data set [3] is “Active”. For the same compound, the Activity in data set [14], in [8] and in data set [15] was greater than 20% in each case.

Turning to `CCOC(=O)COc1ccc(-c2ccc(OCCN(C)C)c(C(C)C)c2)cc1C(C)C`, the Activity in data set [12] is less than 20%.

As to `CN(C)CCOc1ccc(-c2ccc(OCC(=O)O)cc2)cc1`, the outcome (with MCF7 [1]; with MCF7 [6]; in data set [14]) was inactive. Further, the outcome in data set [2] was Active. Besides, the inhibition entry in data set [3] is “Active”. Also, the Activity was greater than 20% in data set [4]; greater than 20% in data set [7]; greater than 20% in data set [8]; greater than 20% in [9]; less than 20% in data set [12]; greater than 20% in data set [15].

In the case of `CCOC(=O)COc1ccc(-c2ccc(OCCN(C)C)c(C(C)CC)c2)cc1C(C)CC` (stereo unspecified), the Activity entry with CV-1 was “Toxic”; in data set [11] it was greater than 50%; with HepG2 it was “Toxic”.

Turning to `CCOC(=O)COc1ccc(-c2ccc(O)cc2)cc1`, the Activity in [11] is greater than 50%; in data set [12] it was less than 20%.

On to `CN(C)CCOc1ccc(-c2ccc(OCC(=O)O)c(Cc3ccccc3)c2)cc1Cc1ccccc1`, for which the result (with MCF7 [1]; in [4]; in the data set on MCF7 [6]; in data set [7]; in [14]; in [9]) was inactive. Further, the result in [2] was Active. For the same compound, the inhibition result in data set [3] was “Active”. The Activity in data set [8] and in data set [15] was greater than 20% throughout. Besides, the inhibition in data set [13] was greater than 50%.

Turning to `CCOC(=O)COc1ccc(-c2ccc(O)c(Cc3ccccc3)c2)cc1Cc1ccccc1`, in data set [12], the Activity is less than 20%.

Take `CCOC(=O)COc1ccc(-c2ccc(OCCN(C)C)c(C(C)(C)C)c2)cc1C(C)(C)C`: the Activity result is “Toxic” with CV-1 and less than 20% in data set [12].
